Screens from PubChem.
TAG inh – inhibitors of triacylglycerol accumulation. H9c2 cells, Nile Red lipid (TAG) fluorescence; cells loaded with 200 µM oleic acid. inhibition, % at 12.5 µM. 230,000 tested, 0.66% active;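 active = pattern-corrected inhibition of lipid staining of at least 50% with the nuclear-stain viability signal not falling by more than 50%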
B2AR ag – human beta-2 adrenergic receptor agonism by FAP. P07550. Am2.2-beta2AR cells, FAP receptor internalization, flow cytometry. response, % (concentration not given with the values). 340,000 tested, 0.43% active. AID 504454;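 active = response above a set limit, near 3 SD of response in nonfluorescent compounds, cut at about 42% in these data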
Hep lipid drop – modulators of hepatic lipid droplet formation | 240,000 tested, 0.4% active | AML12 mouse hepatocytes, oleate lipid droplets, BODIPY imaging | inhibition, % at 6.5 µM;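 active = lipid droplet intensity inhibited by at least 50%, with more than 500 cells counted; inconclusive = wells with under 300 cells, treated as cytotoxic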
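Assay system: AML12 mouse liver cells | Compound dosing: One dose, 6.5 µM compound | Read-out basis: Droplet intensity reduction, % inhibition | Measured by: Fluorescence imaging, 20x objective, two fields per well | Schedule: Overnight treatment with compound plus oleate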
Arr AP2 block – human beta-arrestin and AP2 interaction inhibition | FITC-arrestin peptide / GST-AP2 beads, flow cytometry; AP2 beta2 appendage carries R879A mutation | inhibition, % at 10 µM | 340,000 tested, 0.31% active | AID 504490;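 active = inhibition above a set limit, near 3 SD of compounds lacking own fluorescence, cut at about 54% in these data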
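Material – GST-tagged AP2 beta2-adaptin appendage (R879A) on 4 µm glutathione beads · Probe or stimulus – fluorescein-tagged arrestin peptide at 50 nM final · Timing – 12 min plus 1 h, RT · Detection – bead flow cytometry, FITC channel · Read-out basis – inhibition as reduced fluorescein signal on beads, percent · Medium – PBS plus Tween 20 (0.05%) and BSA (0.1%)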
NTR1 ag – agonists of human neurotensin receptor NTR1. P30989. NTR1-U2OS beta-arrestin-GFP spot imaging, agonist mode. activation, % at 20 µM. 330,000 tested, 0.17% active. AID 493036;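 active = activation at or above 40% of the spot to cytoplasm intensity ratio, with at least 20 cells analyzed; inconclusive = wells under 20 cells, flagged as cytotoxic or low count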
GRK2 inh – inhibitors of human GRK2 displacing RNA aptamer; inhibition of aptamer binding, % at 10 µM; 330,000 tested, 0.59% active; bead flow cytometry, FAM-aptamer displacement from GRK2; P25098;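 active = inhibition of aptamer binding above 40%, roughly 3 SD of noise, on plates passing a quality check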;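 note: median bead fluorescence of bound FAM aptamer so fluorescent compounds give negative values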
Target sequence (P25098 whole entry, looked up): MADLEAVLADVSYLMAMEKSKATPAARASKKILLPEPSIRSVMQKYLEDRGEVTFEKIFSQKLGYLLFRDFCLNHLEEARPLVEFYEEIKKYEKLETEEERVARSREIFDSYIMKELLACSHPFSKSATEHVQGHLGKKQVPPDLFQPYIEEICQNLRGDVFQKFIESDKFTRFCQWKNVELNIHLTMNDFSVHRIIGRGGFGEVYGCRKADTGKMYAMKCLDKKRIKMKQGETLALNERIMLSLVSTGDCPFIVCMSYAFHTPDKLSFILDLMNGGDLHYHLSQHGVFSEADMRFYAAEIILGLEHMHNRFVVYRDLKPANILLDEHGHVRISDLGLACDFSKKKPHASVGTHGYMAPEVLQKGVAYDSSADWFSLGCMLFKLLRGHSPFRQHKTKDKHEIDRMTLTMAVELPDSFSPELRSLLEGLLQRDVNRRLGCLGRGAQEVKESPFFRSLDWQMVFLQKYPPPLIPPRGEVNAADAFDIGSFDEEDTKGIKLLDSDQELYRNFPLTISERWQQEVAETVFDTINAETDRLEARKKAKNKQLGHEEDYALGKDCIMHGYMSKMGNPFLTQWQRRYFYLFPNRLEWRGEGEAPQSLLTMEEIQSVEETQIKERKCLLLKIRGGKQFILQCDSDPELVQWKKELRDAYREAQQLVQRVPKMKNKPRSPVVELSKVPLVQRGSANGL
H9c2 TAG conf – triacylglycerol accumulation inhibition, confirmation; shares compounds with TAG inh; H9c2 lipid accumulation, Nile Red fluorescence; cells loaded with 200 µM oleic acid; inhibition, % at 12.5 µM; 990 tested, 71% active; AID 651629;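 active = mean inhibition across replicates of 40% or more; inactive = mean inhibition below 40%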
Large screens that a line does not name were inactive (follow-up assays come after a bar, where shown); ! = not confirmed by another sample. Sampled rows, rich in hits. Any-hit rate of the full collection: about 2%.

COc1cc(C2C(C#N)=C(N)Oc3c2ccc2ccccc32)ccc1OCC(=O)Nc1ccccc1C (configuration not stated)	none (no result: TAG inh, Hep lipid drop)
Nc1c(C(=O)Nc2ccccc2)c2nc3ccccc3nc2n1CCCN1CCOCC1	TAG inh 83 | H9c2 TAG conf 86
COc1cc(C#Cc2c(-c3cncn3C)n(C)c3ccc(-c4ccc(CN5CCOCC5)cc4)cc23)cc(OC)c1	none (no result: Hep lipid drop)
CCOC(=O)C(=O)N(C)c1c(CC)nc2c(OCCC3CCCCC3)cccn12	TAG inh 118.7 (no result: B2AR ag, Hep lipid drop, Arr AP2 block, NTR1 ag, GRK2 inh) | H9c2 TAG conf inactive
O=S(=O)(Nc1ccc(N=Nc2ccc(O)c3ccccc23)cc1)c1ccccc1	none (no result: TAG inh)
O=c1cc(N2CCN(c3cccc(Cl)c3)CC2)[nH]c(=O)n1C1CCCCC1	TAG inh 69 (no result: Hep lipid drop) | H9c2 TAG conf 58
O=S(=O)(/N=C/c1ccccc1O)c1cccs1	none (no result: TAG inh, Hep lipid drop)
NC(Cc1ccc(Cl)cc1)c1csc(NC(=O)NCCc2ccccc2)n1 (configuration not stated)	TAG inh 73.6 (no result: B2AR ag, Hep lipid drop, Arr AP2 block, NTR1 ag, GRK2 inh) | H9c2 TAG conf 42.0
CC(=O)Nc1ccc(SC[C@H](Cc2ccccc2)N2CCN(CC(C)C)CCC2=O)cc1	none (no result: GRK2 inh)
CC[n+]1c(C)cc(C)n1-c1ccccc1	none
Cc1cc(OCc2cc(C(=O)N(C)CCCN3CCOCC3)no2)cc(C)c1Cl	none (no result: TAG inh)
COc1cc(C#Cc2c(-c3cncn3C)n(C)c3ccc(-c4cnc(N5CCOCC5)nc4)cc23)cc(OC)c1	TAG inh 73 (no result: Hep lipid drop) | H9c2 TAG conf 65
CC1(C)CC(=O)C2=C(C1)Oc1nc3ccccc3cc1C2C(C#N)C#N (configuration not stated)	TAG inh 81.4 (no result: Hep lipid drop) | H9c2 TAG conf 60.4
COc1ccc(-c2cnnc(N/N=C/c3ccc(-c4ccc([N+](=O)[O-])cc4)o3)n2)cc1	TAG inh 63 (no result: NTR1 ag, GRK2 inh) | H9c2 TAG conf 61
COc1ccc(CCNc2nnc(Sc3nnnn3-c3ccccc3)s2)cc1OC	TAG inh 97, Hep lipid drop inconclusive | H9c2 TAG conf 76
CCOC(=O)c1c(-c2ccco2)csc1NC(=O)COC(=O)c1cnccn1	none (no result: Hep lipid drop)
O=C(CSc1nc(-c2ccco2)cc(C(F)(F)F)n1)Nc1ccc2c(c1)CCC2	TAG inh 52 | H9c2 TAG conf inactive
O=C(NC1CCCCC1)c1ccc(CS(=O)(=O)c2ccc(Cl)cc2)o1	none (no result: TAG inh)
Cc1ccc(Nc2cc(C)nc(N3CCOCC3)n2)cc1	none (no result: Hep lipid drop)
Cn1c(-c2ccccc2)c(/C=N/NC(=O)c2ccc(O)cc2)c2ccccc21	none
COc1ccc(CC(=O)Nc2ccc(-c3ccc4nnc(C)n4n3)cc2)cc1OC	TAG inh 58 | H9c2 TAG conf 71
O=C(Nc1cccc(-c2csc(Nc3ccc(Cl)cc3)n2)c1)c1cc([N+](=O)[O-])cc(C(F)(F)F)c1	TAG inh 56 | H9c2 TAG conf 50
N#Cc1c(NC(=O)c2ccc(-c3ccccc3[N+](=O)[O-])o2)sc2c1CCCC2	none (no result: Hep lipid drop)
Cc1ccc(C(=O)Nc2cccc(C(F)(F)F)c2)cc1NC(=O)c1nccn1C	TAG inh 96! | H9c2 TAG conf inactive
Cc1cccc(N2CCN(C(=O)c3c(-c4ccccc4Cl)noc3C)CC2)c1C	TAG inh 71 | H9c2 TAG conf 66
Nc1c(Cl)cc(-c2csc(N3CCCC3c3nc4cc(Cl)c(N5CCCCC5)cc4n3CCCO)n2)cc1Cl (configuration not stated)	TAG inh 92.8 (no result: Hep lipid drop, GRK2 inh) | H9c2 TAG conf 127.8
COc1ccc(-c2noc(-c3ccccc3C(=O)Nc3cccnc3)n2)cc1	TAG inh 56.7 | H9c2 TAG conf inactive
CC(=O)Nc1ccc(S(=O)(=O)NCCc2cc3ccc(C)c(C)c3[nH]c2=O)cc1	none
CN(CC(=O)NCc1ccc(F)cc1)S(=O)(=O)c1ccc(Br)s1	none (no result: TAG inh)
CC(=O)Nc1ccc(SC[C@H](CC(C)C)N2CCN(CC(C)C)CCC2=O)cc1	TAG inh 67 | H9c2 TAG conf inactive
Cc1c(Cl)cccc1NC(=O)COC(=O)c1c2c(nc3ccccc13)CCN(Cc1ccccc1)C2	none (no result: TAG inh)
Cc1ccc(OCC(=O)Nc2sc3c(c2C#N)CC(C)(C)NC3(C)C)cc1	none
Cc1cc(NC(=O)CSc2nc3ccccc3c(=O)n2C2CCCC2)no1	TAG inh 90 (no result: Hep lipid drop) | H9c2 TAG conf 69
COc1ccc2cc(Br)ccc2c1CC(=O)NC1CC(C)(C)NC(C)(C)C1	TAG inh 64 | H9c2 TAG conf inactive
C[C@@]12CCC=C[C@H]1[C@H](c1ccoc1)N(Cc1ccccc1)C2=O	TAG inh 78.8 | H9c2 TAG conf inactive
CC(C)NCC(O)Cn1c2c(c3ccccc31)CCc1c-2cnn1-c1ccccc1 (configuration not stated)	none (no result: TAG inh, Hep lipid drop)
CCCn1nnnc1NCc1c(Cl)cccc1Cl	none
O=C1NC(Cc2ccccc2)C(=O)Nc2ccc(Br)cc21 (configuration not stated)	none
CCOC(=O)Cc1ccc(Nc2nc3cc(-c4sccc4C)sc3c(=O)n2C)cc1	TAG inh 51 (no result: B2AR ag, Hep lipid drop, Arr AP2 block, NTR1 ag, GRK2 inh) | H9c2 TAG conf 71
O=C(Cc1ccccc1)NC(Nc1cccc2ccccc12)C(Cl)(Cl)Cl (configuration not stated)	TAG inh 57.7 (no result: Hep lipid drop) | H9c2 TAG conf inactive
O=C(Nc1ccc2oc(-c3cccnc3)nc2c1)c1cc2ccccc2o1	TAG inh 52 (no result: Hep lipid drop) | H9c2 TAG conf inactive
CSc1nc(NCCN(C)C)c2sc3nc(-c4ccco4)c4c(c3c2n1)CCC4	TAG inh 51 (no result: Hep lipid drop, NTR1 ag, GRK2 inh) | H9c2 TAG conf inactive
Cc1cc(Nc2ccc(C)c(Cl)c2)nc(N2CCOCC2)n1	TAG inh 72 | H9c2 TAG conf 41
O=C(C[C@H]1C[C@H](C(=O)N2CCOCC2)[C@@]2(CCC3CCCC3)c3[nH]c4cc(-c5ccco5)ccc4c3CCN2C1=O)NCC12CC3CC(CC(C3)C1)C2	TAG inh 62 (no result: Hep lipid drop) | H9c2 TAG conf 77
COc1cccc(-c2nc(N3CCCC3)c3ccccc3n2)c1O	none
Fc1cccc(/C=N/Nc2cc(N3CCOCC3)ncn2)c1	TAG inh 60.0 | H9c2 TAG conf inactive
COc1ccc(NC(=O)CNC(=O)Cn2cnc3sc4c(c3c2=O)CCCC4)cc1OC	none (no result: TAG inh)
CCOc1ccc(S(=O)(=O)NCCC(=O)N2CC=C(c3ccccc3)CC2)cc1	none (no result: Hep lipid drop)
CCCSc1nc(SCC(=O)NCc2ccccc2)c2c3c(sc2n1)COC(C)(CC)C3 (configuration not stated)	TAG inh 63 (no result: Hep lipid drop) | H9c2 TAG conf 48
CCN(CC)CCn1c2c(c(SCC(=O)Nc3ccccc3Cl)nc1=O)CCC2	none (no result: Hep lipid drop)
